pEC50, pIC50: −log10 of the molar value. Activity calls are given as the source filed them. The calls are words filed in the database; no cut-off is given here.
Key:
MCF7 [1] = assay: Cell cycle arrest in human MCF7 cells assessed as increase in accumulation at G2/M phase at 10 uM after 18 hrs by Hoechst 33342 staining based FACS analysis relative to control; format: functional
In short: (§1)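 Cells seeded 48 h beforehand, treated 18 h with test compounds at 10 µM or vincristine at 100 nM, then trypsinised and stained with Hoechst 33342 for 60 min; FACS read at 450 nm; % G2/M increase calculated relative to 0.1% DMSO vehicle; mean ± SEM of three independent experiments.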

PANC-1 [2] = assay: Cell cycle arrest in human PANC1 cells assessed as increase in accumulation at G2/M phase at 10 uM after 18 hrs by Hoechst 33342 staining based FACS analysis relative to control; format: functional; in short: as §1
PANC-1 [3] = assay: Cell cycle arrest in human PANC1 cells assessed as accumulation at G2/M phase at 10 uM after 18 hrs by Hoechst 33342 staining based FACS analysis (reference value: 13.7%); format: functional
HeLa = assay: Cytotoxicity against human HeLa cells; format: functional, cell-based
Homo sapiens [4] = organism: Homo sapiens; assay: Ratio of nicardipine activity to test compound activity for inhibition of P-gp in human NCI/ADR-RES cells assessed as rate of calcein-AM accumulation; format: cell-based
In short: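 Rate of calcein accumulation in NCI/AdrRES cells (1 µM calcein-AM in HBSS, fluorescence versus time, slope by linear regression) with the P-gp modulator nicardipine, compared to the rate with test compound.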

MCF7 [5] = assay: Antiproliferative activity against human MCF7 cells after 6 days by MTT assay; format: functional, cell-based; conditions: MCF7, 144 h
In short: (§2)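 Cells seeded overnight at 1500/well, then exposed to a range of concentrations for 6 d; viability by MTT (570 nm, background-subtracted, normalised to untreated control = 100%); EC50 from sigmoidal dose-response fit by non-linear least squares; mean ± SEM of at least 8 independent observations. MCF-7 in MEMα + 10% FBS; NCI/AdrRES in DMEM + 10% FCS with periodic 3 µM doxorubicin selection.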

PANC-1 [6] = assay: Cell cycle arrest in human PANC1 cells assessed as accumulation at G1 phase at 10 uM after 18 hrs by Hoechst 33342 staining based FACS analysis (reference value: 70.7%); format: functional
[7] = Terminal half life in human; format: ADME, organism-based; conditions: in vivo, read-out: beta t1/2 (converted)
Sus scrofa = organism: Sus scrofa; assay: Inhibition of pig tubulin polymerization assessed as Vmax of tubulin polymerization at 10 uM after 60 mins turbidimetric analysis (reference value: 27 +/- 2 milliOD/min)
MCF7 [8] = assay: Effect on calcein-AM accumulation in human wild type MCF7 cells at 1 uM by fluorescence assay; format: functional, cell-based
In short: (§3)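 Cells seeded at 2 × 10^3/well and grown 2 d, washed and placed in HBSS; test compound added at 2X in HBSS with DMSO ≤1% final, then calcein-AM at 1 µM final; intracellular fluorescence followed over time, rate taken as slope from linear regression.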

[9] = Cytotoxicity against human Renal 1983 cells; format: functional, cell-based
[10] = Binding affinity to recombinant P-gp cys-less mutant (unknown origin) in proteoliposomes assessed as increase in ATP hydrolysis rate after 40 mins by colorimetric assay; design: species or system Homo sapiens
In short: (§4)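 P-gp expressed in High-Five insect cells via recombinant baculovirus, IMAC-purified and reconstituted into proteoliposomes; 0.1-0.5 µg incubated with 2 mM ATP and drug at 10^-9 to 10^-4 M for 40 min at 37 °C; liberated Pi measured colorimetrically; EC50 and extent of stimulation from dose-response fit against drug-free basal activity.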

[11] = Absolute oral bioavailability in human at 150 mg; format: ADME, organism-based; conditions: in vivo
PANC-1 [12] = assay: Cell cycle arrest in human PANC1 cells assessed as accumulation at S phase at 10 uM after 18 hrs by Hoechst 33342 staining based FACS analysis (reference value: 11.1%); format: functional
Homo sapiens [13] = organism: Homo sapiens; assay: Binding affinity to recombinant P-gp cys-less mutant (unknown origin) in proteoliposomes assessed as increase in ATP hydrolysis rate at 10^-9 to 10^-4 M after 40 mins by colorimetric assay relative to basal control; in short: as §4
NCI/ADR-RES [14] = assay: Inhibition of P-gp in human NCI/ADR-RES cells assessed as rate of calcein-AM accumulation at 1 uM by fluorescence assay; format: cell-based; in short: as §3
NCI/ADR-RES [15] = assay: Antiproliferative activity against human NCI/ADR-RES cells after 6 days by MTT assay; format: functional, cell-based; conditions: 144 h; in short: as §2
MCF7 [16] = assay: Cytotoxicity against human MCF7 cells; format: functional, cell-based

SMILES | Activity (MCF7 [1]) | Activity (PANC-1 [2]) | also measured
CCNC(=O)N1CCc2c(Br)c3c(c(OC)c2C1Cc1cccc(OC)c1OC)OCO3 (centres undefined) | 11% | 28% | 
CCNC(=O)N1CCc2c(Br)c3c(c(OC)c2C1Cc1ccccc1)OCO3 (centres undefined) | 1% | -8% | 
COc1ccc(C2c3c(c(Br)c4c(c3OC)OCO4)CCN2C)cc1OC (centres undefined) | 20% | 8% | 
CCNC(=O)N1CCc2c(Br)c3c(c(OC)c2C1c1cc(OC)c(OC)c(OC)c1)OCO3 (centres undefined) | 3% | 2% | 
CCNC(=O)N1CCc2c(Br)c3c(c(OC)c2C1c1ccccc1)OCO3 (centres undefined) | 6% | -2% | 
CCNC(=O)N1CCc2c(Br)c3c(c(OC)c2C1Cc1cc(OC)c(OC)c(OC)c1)OCO3 (centres undefined) | 5% | -4% | 
CCNC(=O)N1CCc2c(Br)c3c(c(OC)c2C1c1cccc(OC)c1OC)OCO3 (centres undefined) | 19% | 14% | 
COc1ccc2c(c1OC)CC1c3c(c(Br)c4c(c3OC)OCO4)CCN1C2 (centres undefined) | 28% | 9% | 
COc1cc(CC2c3c(c(Br)c4c(c3OC)OCO4)CCN2C)cc(OC)c1OC (centres undefined) | -8% | -1% | 
COc1ccc(C2c3c(c(Br)c4c(c3OC)OCO4)CCN2C)cc1 (centres undefined) | 23% | 26% | 
COc1ccc2c(c1OC)C(=O)O[C@@H]2[C@H]1c2c(cc3c(c2OC)OCO3)CCN1C [NOSCAPINE] | 2% | 16% | Activity (PANC-1 [3]): 16.1%; pIC50 (HeLa): 4.60; Ratio (Homo sapiens [4]): 4; pIC50 (MCF7 [5]): 4.73; Activity (PANC-1 [6]): 69.3%; half-life [7]: 4.5 h; Vmax (milli optical density/minute) (Sus scrofa): 20; Activity (MCF7 [8]): inactive; pIC50 [9]: 4.41; pEC50 [10]: 4.16; bioavailability [11]: 30%; Activity (PANC-1 [12]): 10.8%; fold change (FC) (Homo sapiens [13]): 17.6; Activity (NCI/ADR-RES [14]): 26.7 RFU/min; pIC50 (NCI/ADR-RES [15]): 4.76; pIC50 (MCF7 [16]): 4.38
COc1ccc(CC2c3c(c(Br)c4c(c3OC)OCO4)CCN2C)cc1OC (centres undefined) | 19% | 0% | 
COc1c2c(c(Br)c3c1C(Cc1ccccc1)N(C)CC3)OCO2 (centres undefined) | 9% | 13% | 
COc1cccc(CC2c3c(c(Br)c4c(c3OC)OCO4)CCN2C)c1OC (centres undefined) | 32% | 8% | 
